According to ChEMBL document CHEMBL1136929 (J Med Chem, 2009):
Calls of active or inactive are those of the source. No cut-off for these calls is given here.

Columns and labels:
[1] = Cytotoxicity against human U87MG cells at 10 uM after 48 hrs by WST1 assay; assay type: functional, U-87MG ATCC
Outline: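 U87MG cells (4 × 10³ per well) in serum-free medium, attached 24 h, then exposed to compound at 10 µM for 48 h (DMSO stock diluted in medium). Viability inhibition by WST-1 (60 min, 37 °C, A450) compared with solvent-treated controls.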

Jurkat [2] = assay: Cytotoxicity against human Jurkat cells after 48 hrs by WST1 assay; assay type: functional, cell-based
Outline: (§1)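 Jurkat (2 × 10⁴ per well, 2 h settling) or U87MG (4 × 10³ per well, 24 h attachment) cells in serum-free medium. Exposed to compound (0.1-10 µM; DMSO stocks diluted in medium) for 48 h. Viability read by WST-1 (60 min, 37 °C, A450) against solvent controls, blank-subtracted. IC50 is the concentration giving 50% of control absorbance. Three experiments in triplicate.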

[3] = Cytotoxicity against human U87MG cells after 48 hrs by WST1 assay; assay type: functional, cell-based; conditions: u-87mg atcc; outline: as §1
Cannabinoid receptor 2 = Cannabinoid receptor 2 (Homo sapiens, UniProt P34972); assay: Displacement of [3H]CP-55940 from human recombinant CB2 receptor expressed in HEK293 cells; assay type: cell-based
Cannabinoid receptor 1 = Cannabinoid receptor 1 (Homo sapiens, UniProt P21554); assay: Displacement of [3H]CP-55940 from human recombinant CB1 receptor expressed in HEK293 cells; assay type: cell-based
Jurkat [4] = assay: Cytotoxicity against human Jurkat cells at 10 uM after 48 hrs by WST1 assay in presence of AM630; assay type: functional, cell-based
Outline: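 Jurkat cells (2 × 10⁴ per well) in serum-free medium, after 2 h, exposed to compound (10 µM) together with CB2 antagonist AM630 (1 µM) for 48 h. Viability by WST-1 (60 min, 37 °C, A450) against solvent controls. Two experiments in triplicate.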

Sequence of Cannabinoid receptor 2 (P34972 whole entry): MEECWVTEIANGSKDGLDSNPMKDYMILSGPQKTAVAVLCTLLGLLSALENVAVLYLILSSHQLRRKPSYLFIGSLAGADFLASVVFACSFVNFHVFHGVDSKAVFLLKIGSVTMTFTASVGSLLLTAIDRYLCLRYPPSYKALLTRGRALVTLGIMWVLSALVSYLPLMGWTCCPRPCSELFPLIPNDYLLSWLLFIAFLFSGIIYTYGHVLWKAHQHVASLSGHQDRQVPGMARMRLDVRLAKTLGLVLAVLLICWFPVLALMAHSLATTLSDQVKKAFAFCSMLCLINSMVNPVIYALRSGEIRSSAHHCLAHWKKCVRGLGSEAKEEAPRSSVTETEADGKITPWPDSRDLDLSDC
Sequence of Cannabinoid receptor 1 (P21554 whole entry): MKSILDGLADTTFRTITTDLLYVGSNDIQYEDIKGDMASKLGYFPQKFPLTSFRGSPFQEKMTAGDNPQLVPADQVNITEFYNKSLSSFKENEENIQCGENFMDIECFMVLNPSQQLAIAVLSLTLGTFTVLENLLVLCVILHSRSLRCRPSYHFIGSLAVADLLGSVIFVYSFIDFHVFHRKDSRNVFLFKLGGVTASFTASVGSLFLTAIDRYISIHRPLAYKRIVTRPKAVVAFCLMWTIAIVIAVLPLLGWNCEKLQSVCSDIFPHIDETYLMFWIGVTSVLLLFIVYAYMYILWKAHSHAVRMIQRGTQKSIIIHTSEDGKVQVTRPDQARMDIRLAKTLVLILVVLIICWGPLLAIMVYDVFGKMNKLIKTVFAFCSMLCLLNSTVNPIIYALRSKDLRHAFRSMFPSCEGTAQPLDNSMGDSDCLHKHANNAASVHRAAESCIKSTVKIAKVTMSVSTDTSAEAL

Compound | Ki (Cannabinoid receptor 2) | Ki (Cannabinoid receptor 1) | other results
CCCn1c(C)c(C(=O)c2cccc3ccccc23)c2ccccc21 |  |  | Activity [1]: 20%; IC50 (Jurkat [2]): 9.6 µM; IC50 [3]: Not Active
O=C(NC1CCCCCC1)c1cc2cccnc2n(Cc2ccc(F)cc2)c1=O | 0.0007 µM | 0.0096 µM | 
CCCCn1c(=O)c(C(=O)NC2CCCCC2)cc2cccnc21 | 0.07 µM | 5.6 µM | 
O=C(NCCc1ccc(F)cc1)c1cc2cccnc2n(Cc2ccccc2)c1=O | 0.0698 µM | 6.95 µM | 
C[C@H]1CC[C@H](NC(=O)c2cc3cccnc3n(Cc3ccc(F)cc3)c2=O)CC1 | 0.009 µM | 0.3 µM | 
CCCC(C)(C)c1ccc2c(c1)OC(C)(C)[C@@H]1CC=C(C)C[C@@H]21 | 0.003 µM |  | 
O=C(NC1CCCCC1)c1cc2cccnc2n(CCN2CCOCC2)c1=O | 0.0079 µM | 0.56 µM | 
CC1CCC(NC(=O)c2cc3cccnc3n(CCN3CCOCC3)c2=O)CC1 (centres undefined) | 0.0019 µM | 1 µM | 
C[C@H]1CC[C@H](NC(=O)c2cc3cccnc3n(Cc3ccccc3)c2=O)CC1 | 0.0398 µM | 5.25 µM | 
O=C(NC1CCCCC1)c1cc2cccnc2n(Cc2ccc(F)cc2)c1=O | 0.0022 µM | 0.056 µM | 
O=C(NC1CCCCCC1)c1cc2cccnc2n(Cc2ccccc2)c1=O | 0.022 µM | 0.96 µM | 
C[C@H]1CC[C@@H](NC(=O)c2cc3cccnc3n(Cc3ccc(F)cc3)c2=O)CC1 | 0.0007 µM | 0.2 µM | 
O=C(NC1CCCCC1)c1cc2cccnc2n(Cc2ccccc2)c1=O | 0.031 µM | 0.56 µM | 
O=C(NC1CCCCCC1)c1cc2cccnc2n(CCN2CCOCC2)c1=O | 0.003 µM | 0.018 µM | 
CC1CCC(NC(=O)c2cc3cccnc3n(Cc3ccc(F)cc3)c2=O)CC1 (centres undefined) | 0.0009 µM | 0.2 µM | 
CC1CCC(NC(=O)c2cc3cccnc3n(Cc3ccccc3)c2=O)CC1 (centres undefined) | 0.0078 µM | 1.6 µM | Activity [1]: 20%; Activity (Jurkat [2]): Dose-dependent effect; IC50 (Jurkat [2]): 5.98 µM; IC50 [3]: Not Active
COc1ccc(C(=O)c2c(C)n(CCN3CCOCC3)c3cc(I)ccc23)cc1 |  |  | Activity (Jurkat [4]): inactive
C[C@H]1CC[C@@H](NC(=O)c2cc3cccnc3n(Cc3ccccc3)c2=O)CC1 | 0.0058 µM | 1.52 µM | 
